Measured values collected from several papers.
Each line is one published result; the experiments were not run side by side.
Target: Histamine H1 receptor (HRH1, Homo sapiens, UniProt P35367)
Technique: radioligand

For N#Cc1cc(Cn2c(N3CCCC3)nc3ccccc32)ccc1F, the Ki was 2.57 µM (cell-free assay).
CN1CCN(C2c3ccccc3C=Cc3ccccc32)CC1 gave a Ki of 0.002 µM (cell-free assay).
O=C1CCCc2ccc(OCCCN3CCCCC3)cc21 gave a Ki of 3.72 µM (ligand displacement; cell membranes).
CN(C)CCOC1c2ccccc2C=Cc2ccccc21 has a Ki of 0.000316 µM (cell-free assay).
CN(C)c1ccc(/C=C2\CCc3ccc(OCCCN4CCCCC4)cc3C2=O)cc1 has a Ki of 2.14 µM (ligand displacement; cell membranes).
With O=C1NC(c2ccccc2)(c2ccccc2)C(=O)N1CCCN1CCCCC1 the Ki was 6.31 µM (ligand displacement; cell membranes).
CN(C)c1ccc(/C=C/C=C2\CCc3ccc(OCc4ccc(OCCCN5CCCCC5)cc4)cc3C2=O)cc1 has a Ki of 1.84 µM (ligand displacement; cell membranes).
CCCCCCCNCCCc1ccc([N+](=O)[O-])cc1 has a Ki of 9.2 µM (ligand displacement).
With CN(C)c1ccc(/C=C/C=C2\CCc3cc(OCc4ccc(OCCCN5CCCCC5)cc4)ccc3C2=O)cc1 the Ki was 1.37 µM (ligand displacement; cell membranes).
The Ki of CN(C)CCOC1c2ccccc2CCc2ccccc21 is reported as 0.00126 µM (cell-free assay).
The Ki of CCc1nc2cc(OCCCCN3CCC(c4cccc(Cl)c4Cl)CC3)ccc2s1 is reported as 0.69 µM (ligand displacement).
CN1CCN(C2c3ccccc3CCc3ccccc32)CC1 gave a Ki of 0.002 µM (cell-free assay).
For CNc1nc2cc(OCCCCN3CCC(c4cccc(Cl)c4Cl)CC3)ccc2s1, the Ki was 0.028 µM (ligand displacement).
